ChEMBL document CHEMBL1156567, “Sulindac derivatives that activate the peroxisome proliferator-activated receptor gamma but lack cyclooxygenase inhibition” (J Med Chem, 2008)
pEC50: −log10 of the molar value. Activity calls are given as the source filed them. The rule behind the calls is not given here.

Legend:
[1] = target: T1, Peroxisome proliferator-activated receptor gamma (Homo sapiens, UniProt P37231); test: (§1) Agonist activity at PPARgamma expressed in human HCA7 cells assessed as induction of peroxisome proliferator response element after 12 hrs by luciferase reporter assay; type: functional, cell-based
T1 sequence (P37231 whole entry): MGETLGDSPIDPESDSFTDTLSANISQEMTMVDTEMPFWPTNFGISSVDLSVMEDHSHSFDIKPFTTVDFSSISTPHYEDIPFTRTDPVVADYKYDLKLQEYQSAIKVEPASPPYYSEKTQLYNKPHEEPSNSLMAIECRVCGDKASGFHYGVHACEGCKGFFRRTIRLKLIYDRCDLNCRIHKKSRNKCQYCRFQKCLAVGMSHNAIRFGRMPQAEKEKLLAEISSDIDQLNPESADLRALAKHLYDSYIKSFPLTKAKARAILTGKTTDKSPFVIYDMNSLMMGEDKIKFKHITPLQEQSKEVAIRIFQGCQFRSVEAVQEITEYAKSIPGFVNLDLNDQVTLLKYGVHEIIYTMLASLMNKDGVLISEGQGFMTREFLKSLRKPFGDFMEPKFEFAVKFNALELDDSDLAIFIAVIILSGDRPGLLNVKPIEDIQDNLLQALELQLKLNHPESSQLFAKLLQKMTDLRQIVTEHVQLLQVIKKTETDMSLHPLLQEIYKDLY

[2] = target: Prostaglandin G/H synthase 1 (Homo sapiens) (UniProt P23219); test: Inhibition of cyclooxygenase 1 upto 4 uM
Sequence of Prostaglandin G/H synthase 1 (Homo sapiens) (P23219 whole entry): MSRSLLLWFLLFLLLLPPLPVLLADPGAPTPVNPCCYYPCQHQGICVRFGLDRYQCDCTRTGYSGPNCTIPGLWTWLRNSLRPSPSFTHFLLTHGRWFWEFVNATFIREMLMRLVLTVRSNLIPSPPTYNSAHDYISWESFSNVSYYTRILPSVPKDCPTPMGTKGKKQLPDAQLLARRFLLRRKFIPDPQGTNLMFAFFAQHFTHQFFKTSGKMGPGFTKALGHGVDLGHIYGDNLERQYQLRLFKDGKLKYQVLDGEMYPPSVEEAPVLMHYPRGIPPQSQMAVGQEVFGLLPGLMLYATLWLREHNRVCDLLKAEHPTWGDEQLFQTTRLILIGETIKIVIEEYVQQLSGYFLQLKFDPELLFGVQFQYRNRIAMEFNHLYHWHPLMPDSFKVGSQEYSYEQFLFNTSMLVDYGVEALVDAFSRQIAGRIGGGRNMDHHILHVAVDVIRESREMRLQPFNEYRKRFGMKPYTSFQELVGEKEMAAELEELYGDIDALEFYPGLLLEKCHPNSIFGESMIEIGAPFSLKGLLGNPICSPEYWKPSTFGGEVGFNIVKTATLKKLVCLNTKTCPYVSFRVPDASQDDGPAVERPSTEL

[3] = target: T2, Peroxisome proliferator-activated receptor gamma (Homo sapiens) (UniProt P37231); test: Agonist activity at PPARgamma in human HCA7 cells expressing shRNA assessed as induction of peroxisome proliferator response element at 1 uM after 12 hrs by luciferase reporter assay; type: functional, cell-based
T2 sequence (whole entry): T1 sequence (P37231 whole entry)
Procedure, shortened: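 HCA7 lines stably carrying control or PPARγ/α/δ shRNA (nucleofection, puromycin selection). Cells at 40% confluence co-transfected with 1.8 μg PPRE-luciferase and 0.2 μg pSVβgal using Lipofectamine 2000. After 6 h, growth medium for 16 h, then 12 h compound in serum-free medium. Luciferase normalized to β-galactosidase; means, SD, n = 6; Student's t test.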

[4] = target: T2, Peroxisome proliferator-activated receptor gamma (Homo sapiens); test: Agonist activity at PPARgamma in human HCA7 cells assessed as induction of L-FABP expression after 24 hrs by Western blotting; type: functional, cell-based
Procedure, shortened: (§2)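 HCA7 cells (DMEM, 10% FBS) treated 0–1 μM for 24 h. Lysates made in Tween 20/protease-inhibitor buffer, sonicated and cleared at 10000g. Protein measured by BCA, 100 μg/lane run on 12.5% SDS-PAGE. Blotted to nitrocellulose, probed for L-FABP, aP2 and β-actin, HRP secondary with ECL detection.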

[5] = target: T3, Peroxisome proliferator-activated receptor delta (Homo sapiens) (UniProt Q03181); test: Agonist activity at PPARdelta in human HCA7 cells assessed as induction of peroxisome proliferator response element at 1 uM after 12 hrs by luciferase reporter assay; type: functional, cell-based
T3 sequence (whole entry): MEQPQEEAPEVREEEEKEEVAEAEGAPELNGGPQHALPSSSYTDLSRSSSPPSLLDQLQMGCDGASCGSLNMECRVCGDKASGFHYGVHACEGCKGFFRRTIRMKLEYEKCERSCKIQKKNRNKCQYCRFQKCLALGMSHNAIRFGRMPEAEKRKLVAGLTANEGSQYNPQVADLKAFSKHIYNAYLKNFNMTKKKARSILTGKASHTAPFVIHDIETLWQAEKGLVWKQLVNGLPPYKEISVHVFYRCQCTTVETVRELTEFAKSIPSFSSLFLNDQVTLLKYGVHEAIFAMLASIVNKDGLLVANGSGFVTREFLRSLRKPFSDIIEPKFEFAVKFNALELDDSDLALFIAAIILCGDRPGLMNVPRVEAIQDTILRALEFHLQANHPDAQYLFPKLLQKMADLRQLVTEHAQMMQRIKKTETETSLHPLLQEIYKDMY
Procedure, shortened: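 HCA7 human colon cancer cells (which express PPARα, δ and γ) grown in DMEM with 10% FBS to 40% confluence. Transfected with 1.8 μg PPRE-luciferase plus 0.2 μg pSVβgal using Lipofectamine 2000. After 6 h, growth medium for 16 h, then compound in serum-free medium for 12 h. Luciferase normalized to β-galactosidase; n = 6.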

[6] = target: T3, Peroxisome proliferator-activated receptor delta (Homo sapiens); test: Agonist activity at PPARdelta in human HCA7 cells expressing shRNA assessed as induction of peroxisome proliferator response element at 1 uM after 12 hrs by luciferase reporter assay; type: functional, cell-based
Procedure, shortened: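 Stable HCA7 lines made by nucleofection with control shRNA or shRNAs to PPARγ, α or δ, then puromycin-selected; silencing checked by immunoblot. Cells transfected with 1.8 μg PPRE-luciferase plus 0.2 μg pSVβgal (Lipofectamine 2000). Medium change after 6 h, growth medium for 16 h, then 1 μM compound serum-free for 12 h. Luciferase normalized to β-galactosidase; n = 6.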

[7] = target: T2, Peroxisome proliferator-activated receptor gamma (Homo sapiens); test: Agonist activity at PPARgamma in human HCA7 cells assessed as induction of L-FABP expression after 24 hrs by Western blotting in presence of GW-9662; type: functional, cell-based
Procedure, shortened: (§3)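 HCA7 cells given vehicle, the agonist, the antagonist alone, or both together for 24 h. Lysate protein 100 μg/lane on 12.5% SDS-PAGE, transferred to nitrocellulose. Immunoblot probed for L-FABP, aP2 and β-actin with ECL detection.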

[8] = target: T2, Peroxisome proliferator-activated receptor gamma (Homo sapiens); test: Agonist activity at PPARgamma in human HCA7 cells assessed as induction of aP2 expression after 24 hrs by Western blotting; type: functional, cell-based; procedure, shortened: as §2
[9] = target: T2, Peroxisome proliferator-activated receptor gamma (Homo sapiens); test: Stimulation of PPARgamma binding to P32-labeled peroxisome proliferator response element in human HCA7 cells nuclear extracts after 30 mins by electrophoretic mobility shift assay; type: cell-based
Procedure, shortened: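 HCA7 cells treated with vehicle or 0.1–1 μM for 30 min, then nuclear extracts prepared. 5 μg nuclear protein preincubated 10 min at 25 °C in HEPES pH 7.9, glycerol, BSA, poly(dI·dC). 32P-labeled PPRE oligonucleotide added for 20 min at 25 °C. Specificity checked by 100-fold unlabeled or mutant competitor and PPARγ antibody supershift. Run on 4% native PAGE, read by autoradiography.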

[10] = target: T2, Peroxisome proliferator-activated receptor gamma (Homo sapiens); test: as §1; type: functional, cell-based
3T3-L1 = test: Induction of triglyceride accumulation in mouse 3T3L1 cells at 1 uM after 48 hrs; type: functional, cell-based
Procedure, shortened: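 Mouse 3T3-L1 cells in DMEM with 10% calf serum, grown to 60% confluence. Differentiation started with 0.1% IBMX plus 1.0% dexamethasone for 48 h. Then 2 days in growth medium with 10 μg/mL human insulin plus compound, then fresh growth medium for 48 h. Lipid droplets stained with Oil Red O and imaged at 200×.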

[11] = target: T2, Peroxisome proliferator-activated receptor gamma (Homo sapiens); test: Displacement of [3H]troglitazone from human PPARgamma ligand binding domain expressed in Escherichia coli by scintillation proximity assay
Procedure, shortened: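 His-tagged human PPARγ-LBD from E. coli, biotinylated and bound to streptavidin SPA beads. Competition against 50 nM 3H-troglitazone with rising unlabeled compound. Buffer 50 mM HEPES pH 7, 50 mM KCl, 5 mM CHAPS, BSA, no dithiothreitol.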

[12] = target: T2, Peroxisome proliferator-activated receptor gamma (Homo sapiens); test: Agonist activity at PPARgamma in human HCA7 cells assessed as induction of aP2 expression after 24 hrs by Western blotting in presence of GW-9662; type: functional, cell-based; procedure, shortened: as §3

With `Cc1ccc(/C=C2\C=C(CC(=O)O)c3cc(F)ccc32)cc1` the pEC50 [1] was 5.62 and the Activity [2] was “inactive”.

`O=C(O)CC1=C/C(=C\c2ccc(-c3ccc(F)cc3F)cc2)c2ccc(F)cc21` was tested, and the pEC50 [1] was 7.00 and the Activity [2] was “inactive”.

`[N-]=[N+]=NCc1ccc(/C=C2\C=C(CC(=O)O)c3cc(F)ccc32)cc1` was tested, and the pEC50 [1] was 6.05 and the Activity [2] was “inactive”.

`CSc1ccc(/C=C2\C=C(CC(=O)O)c3cc(F)ccc32)cc1` was tested, and the pEC50 [1] was 6.15 and the Activity [2] was “inactive”.

In the case of `CSc1ccc(/C=C2/C(C)=C(CC(=O)O)c3cc(F)ccc32)cc1`, the Activity [2] was “inactive”.

In the case of `CS(=O)(=O)c1ccc(/C=C2\C=C(CC(=O)O)c3cc(F)ccc32)cc1`, the pEC50 [1] was under 5.00 and the Activity [2] was “inactive”.

In the case of `CC(C)(C)Oc1ccc(/C=C2\C=C(CC(=O)O)c3cc(F)ccc32)cc1`, the pEC50 [1] was 5.72 and the Activity [2] was “inactive”.

`O=C(O)CC1=C/C(=C\c2ccc3ccccc3c2)c2ccc(F)cc21` was tested, and the pEC50 [1] was 5.92 and the Activity [2] was “inactive”.

In the case of `O=C(O)CC1=C/C(=C\c2ccc(-c3ccccc3)cc2)c2ccc(F)cc21`, the pEC50 [1] was 7.00 and the Activity [2] was “inactive”.

In the case of `COc1ccc(/C=C2\C=C(CC(=O)O)c3cc(F)ccc32)cc1`, the pEC50 [1] was 5.89 and the Activity [2] was “inactive”.

With `O=C(O)CC1=C/C(=C\c2ccc(C(=O)O)cc2)c2ccc(F)cc21` the pEC50 [1] was under 5.00 and the Activity [2] was “inactive”.

For `O=C(O)CC1=C/C(=C\c2cccc3ccccc23)c2ccc(F)cc21`, the Activity [3] was “inactive”, the Activity [4] was “Active” and the Activity [5] was “Active”. The Activity [6] was “inactive”, the Activity [7] was “inactive” and the Activity [8] was “Active”. For the same compound, the Activity [9] was “Active”, the Activity [10] was “Dose-dependent effect” and the pEC50 [1] was 7.00. The Activity (3T3-L1) was “Active”, the Activity [2] was “inactive” and the Activity [11] was “Active”. The Activity [12] was “inactive”.

For `O=C(O)CC1=C/C(=C\c2cccc3cccnc23)c2ccc(F)cc21`, the pEC50 [1] was 5.82 and the Activity [2] was “inactive”.

In the case of `C#Cc1ccc(/C=C2\C=C(CC(=O)O)c3cc(F)ccc32)cc1`, the pEC50 [1] was 5.96 and the Activity [2] was “inactive”.

With `O=C(O)CC1=CCc2ccc(F)cc21` the pEC50 [1] was under 5.00 and the Activity [2] was “inactive”.

With `O=C(O)CC1=C/C(=C\c2ccc(SC(F)(F)F)cc2)c2ccc(F)cc21` the pEC50 [1] was 6.70 and the Activity [2] was “inactive”.

For `O=C(O)CC1=C/C(=C\c2ccc(F)c3ccccc23)c2ccc(F)cc21`, the pEC50 [1] was 7.00 and the Activity [2] was “inactive”.

For `O=C(O)CC1=C/C(=C\c2ccc(C(F)(F)F)cc2)c2ccc(F)cc21`, the pEC50 [1] was 5.60 and the Activity [2] was “inactive”.

For `O=C(O)CC1=C/C(=C\c2ccccc2)c2ccc(F)cc21`, the pEC50 [1] was 5.77 and the Activity [2] was “inactive”.

`C[S+]([O-])c1ccc(/C=C2\C=C(CC(=O)O)c3cc(F)ccc32)cc1` (stereo unspecified) was tested, and the pEC50 [1] was under 5.00 and the Activity [2] was “inactive”.

In the case of `O=C(O)CC1=C/C(=C\c2ccc(Br)cc2)c2ccc(F)cc21`, the pEC50 [1] was 5.96 and the Activity [2] was “inactive”.

In the case of `CSc1ccc(-c2ccc(/C=C3\C=C(CC(=O)O)c4cc(F)ccc43)cc2)cc1`, the pEC50 [1] was 5.82 and the Activity [2] was “inactive”.

`O=C(O)CC1=C/C(=C\c2ccc3nccnc3c2)c2ccc(F)cc21` was tested, and the pEC50 [1] was under 5.00 and the Activity [2] was “inactive”.
